Source: ChEMBL document CHEMBL1649139, “A novel gene, erm(41), confers inducible macrolide resistance to clinical isolates of Mycobacterium abscessus but is absent from Mycobacterium chelonae” (2009)

Key:
Type in all cases: functional
[1] = test system: Mycobacteroides abscessus; experiment: Antimicrobial activity against Mycobacterium abscessus isolate MC879-2 at day 14 preincubated with 0.1 ug/ml erythromycin for 3 days by broth microdilution method
[2] = test system: Mycobacteroides abscessus; experiment: Antimicrobial activity against Mycobacterium abscessus isolate MC1448 at day 3 preincubated with 0.1 ug/ml for 3 days by broth microdilution method
In short: (§1)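 Clarithromycin MIC by broth microdilution following CLSI guidelines. Before testing, organisms were preincubated for 3 days in medium alone or in clarithromycin or erythromycin (0.01–1 μg/ml), long enough for at least two generations judged by turbidity increase. MICs were read on day 3 and again on extended incubation out to day 14.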

[3] = test system: Mycobacteroides abscessus; experiment: Antimicrobial activity against Mycobacterium abscessus isolate MC1448 at day 5 preincubated with 0.1 ug/ml for 3 days by broth microdilution method; in short: as §1
[4] = test system: Mycobacteroides abscessus; experiment: Antimicrobial activity against Mycobacterium abscessus isolate MC1448 at day 7 preincubated with 0.1 ug/ml for 3 days by broth microdilution method; in short: as §1
[5] = test system: Mycobacteroides abscessus; experiment: Antimicrobial activity against Mycobacterium abscessus isolate MC879-2 at day 9 preincubated with 0.1 ug/ml for 3 days by broth microdilution method
[6] = test system: Mycobacteroides abscessus; experiment: Antimicrobial activity against Mycobacterium abscessus isolate MC1448 at day 9 preincubated with 0.1 ug/ml for 3 days by broth microdilution method; in short: as §1
[7] = test system: Mycobacteroides abscessus; experiment: Antimicrobial activity against Mycobacterium abscessus isolate MC879-2 at day 14 preincubated with 0.1 ug/ml for 3 days by broth microdilution method
[8] = test system: Mycobacteroides abscessus; experiment: Antimicrobial activity against Mycobacterium abscessus isolate MC879 on day 4 by broth microdilution method; conditions: isolate MC879, 96 h
[9] = test system: Mycobacteroides abscessus; experiment: Antimicrobial activity against Mycobacterium abscessus isolate MC958 on day 14 by broth microdilution method; conditions: isolate MC958, 336 h
[10] = test system: Mycolicibacterium smegmatis; experiment: Antimicrobial activity against Mycobacterium smegmatis transformed with erm allele Mycobacterium abscessus isolate MC958 by broth microdilution method
[11] = test system: Mycolicibacterium smegmatis; experiment: Antimicrobial activity against Mycobacterium smegmatis transformed with erm allele Mycobacterium abscessus isolate MC958 preincubated with 2 ug/ml erythromycin for 20 to 24 hrs by broth microdilution method
[12] = test system: Mycolicibacterium smegmatis; experiment: Antimicrobial activity against Mycobacterium smegmatis transformed with erm allele Mycobacterium abscessus isolate MC719 preincubated with 2 ug/ml erythromycin for 20 to 24 hrs by broth microdilution method
[13] = test system: Mycolicibacterium smegmatis; experiment: Antimicrobial activity against Mycobacterium smegmatis transformed with erm allele Mycobacterium abscessus isolate MC879-2 preincubated with 2 ug/ml erythromycin for 20 to 24 hrs by broth microdilution method
[14] = test system: Mycobacteroides abscessus; experiment: Antimicrobial activity against Mycobacterium abscessus isolate MC723 at day 5 by broth microdilution method; conditions: isolate MC723, 120 h; in short: as §1
[15] = test system: Mycobacteroides abscessus; experiment: Antimicrobial activity against Mycobacterium abscessus isolate MC719 at day 9 by broth microdilution method; conditions: isolate MC719, 216 h; in short: as §1
[16] = test system: Mycobacteroides abscessus; experiment: Antimicrobial activity against Mycobacterium abscessus isolate MC723 at day 9 by broth microdilution method; conditions: isolate MC723, 216 h; in short: as §1
[17] = test system: Mycobacteroides abscessus; experiment: Antimicrobial activity against Mycobacterium abscessus isolate MC879 at day 14 by broth microdilution method; conditions: isolate MC879, 336 h
In short: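 Clarithromycin MIC by broth microdilution following CLSI guidelines. Organisms were preincubated […], for 3 days before the assay. This allowed at least two generations, judged by the rise in turbidity. The MIC was read at the stated day, with incubation extended from day 3 to as long as 14 days.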

[18] = test system: Mycobacteroides abscessus; experiment: Antimicrobial activity against Mycobacterium abscessus isolate MC879 at day 3 preincubated with 0.1 ug/ml erythromycin for 3 days by broth microdilution method
In short: (§2)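 To test inducible resistance, cultures were preincubated for 3 days in clarithromycin or erythromycin, within 0.01–1 μg/ml. The period was set so cultures passed at least two generations, judged by turbidity increase. Clarithromycin MIC was then determined by CLSI-conforming broth microdilution and read on the stated day, from day 3 up to 14.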

[19] = test system: Mycobacteroides abscessus; experiment: Antimicrobial activity against Mycobacterium abscessus isolate MC879 at day 5 preincubated with 0.1 ug/ml erythromycin for 3 days by broth microdilution method
In short: (§3)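 Clinical M. abscessus isolates were preincubated for 3 days, either in medium alone or in clarithromycin or erythromycin at 0.01 to 1 μg/ml, allowing at least two generations of growth judged by turbidity. The clarithromycin MIC was then determined by CLSI-conforming broth microdilution, with plates read on day 3 and on extended incubation (days 5 to 14).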

[20] = test system: Mycobacteroides abscessus; experiment: Antimicrobial activity against Mycobacterium abscessus isolate MC1082 at day 9 by broth microdilution method; conditions: isolate MC1082, 216 h
In short: (§4)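 Clarithromycin MIC by CLSI-conforming broth microdilution. Before testing, cultures were preincubated for 3 days, either in medium alone or in clarithromycin or erythromycin (tested range 0.01–1 μg/ml). Preincubation ran for at least two generations, judged by turbidity increase. Plates were read on day 3 and on extended incubation at days 5 to 14.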

[21] = test system: Mycobacteroides abscessus; experiment: Antimicrobial activity against Mycobacterium abscessus isolate MC1028 at day 14 by broth microdilution method; conditions: isolate MC1028, 336 h; in short: as §4
[22] = test system: Mycobacteroides abscessus; experiment: Antimicrobial activity against Mycobacterium abscessus isolate MC1082 at day 3 preincubated with 0.1 ug/ml erythromycin for 3 days by broth microdilution method; in short: as §4
[23] = test system: Mycobacteroides abscessus; experiment: Antimicrobial activity against Mycobacterium abscessus isolate MAB30 at day 5 preincubated with 0.1 ug/ml erythromycin for 3 days by broth microdilution method; in short: as §4
[24] = test system: Mycobacteroides abscessus; experiment: Antimicrobial activity against Mycobacterium abscessus isolate MAB30 at day 7 preincubated with 0.1 ug/ml erythromycin for 3 days by broth microdilution method; in short: as §4
[25] = test system: Mycobacteroides abscessus; experiment: Antimicrobial activity against Mycobacterium abscessus isolate MC1028 at day 14 preincubated with 0.1 ug/ml erythromycin for 3 days by broth microdilution method; in short: as §4
[26] = test system: Mycobacteroides abscessus; experiment: Antimicrobial activity against Mycobacterium abscessus isolate MC719 at day 7 preincubated with 0.1 ug/ml erythromycin for 3 days by broth microdilution method; in short: as §1
[27] = test system: Mycobacteroides abscessus; experiment: Antimicrobial activity against Mycobacterium abscessus isolate MC879-2 at day 3 preincubated with 0.1 ug/ml erythromycin for 3 days by broth microdilution method
[28] = test system: Mycobacteroides abscessus; experiment: Antimicrobial activity against Mycobacterium abscessus isolate MC724 at day 9 preincubated with 0.1 ug/ml erythromycin for 3 days by broth microdilution method; in short: as §2
[29] = test system: Mycobacteroides abscessus; experiment: Antimicrobial activity against Mycobacterium abscessus isolate MC723 at day 14 preincubated with 0.1 ug/ml erythromycin for 3 days by broth microdilution method; in short: as §1
[30] = test system: Mycobacteroides abscessus; experiment: Antimicrobial activity against Mycobacterium abscessus isolate MC724 at day 14 preincubated with 0.1 ug/ml erythromycin for 3 days by broth microdilution method; in short: as §1
[31] = test system: Mycobacteroides abscessus; experiment: Antimicrobial activity against Mycobacterium abscessus isolate MC958 at day 5 preincubated with 0.1 ug/ml for 3 days by broth microdilution method; in short: as §3
[32] = test system: Mycobacteroides abscessus; experiment: Antimicrobial activity against Mycobacterium abscessus isolate MC719 at day 5 preincubated with 0.1 ug/ml for 3 days by broth microdilution method; in short: as §3
[33] = test system: Mycobacteroides abscessus; experiment: Antimicrobial activity against Mycobacterium abscessus isolate MC724 at day 5 preincubated with 0.1 ug/ml for 3 days by broth microdilution method; in short: as §3
[34] = test system: Mycobacteroides abscessus; experiment: Antimicrobial activity against Mycobacterium abscessus isolate MC879 at day 14 preincubated with 0.1 ug/ml for 3 days by broth microdilution method; in short: as §2
[35] = test system: Mycobacteroides abscessus; experiment: Antimicrobial activity against Mycobacterium abscessus isolate MC720 at day 14 preincubated with 0.1 ug/ml for 3 days by broth microdilution method; in short: as §1

Measured: MIC

CC[C@H]1OC(=O)[C@H](C)[C@@H](O[C@H]2C[C@@](C)(OC)[C@@H](O)[C@H](C)O2)[C@H](C)[C@@H](O[C@@H]2O[C@H](C)C[C@H](N(C)C)[C@H]2O)[C@](C)(OC)C[C@@H](C)C(=O)[C@H](C)[C@@H](O)[C@]1(C)O [CLARITHROMYCIN]
≤ 2 µg/mL: [8]
32 µg/mL: [9]
1 µg/mL: [14]
16 µg/mL: [11] | [12] | [13]
2 µg/mL: [10]
4 µg/mL: [19] | [31] | [32] | [33]
> 32 µg/mL: [1] | [2] | [3] | [4] | [5] | [6] | [7] | [15] | [16] | [17] | [26] | [27] | [28] | [29] | [30] | [34] | [35]
≤ 0.5 µg/mL: [18] | [20] | [21] | [22] | [23] | [24] | [25]
